Calls of active or inactive are those of the source. No cut-off for these calls is given here.
What was measured:
HCT-116 [1] = assay: Inhibition of cell stemness in human HCT116 cells assessed as morphological alterations at 5 uM after 10 days by microscopic analysis; format: functional, cell-based; conditions: time 10.0 day
Outline: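 Sorted ALDH⁺ HCT-116 cells, 800/well, in serum-free DMEM with B27 (1:50), EGF 20 ng/mL, β-FGF 10 ng/mL; co-incubated with compound (5 μM) or DMSO vehicle for 10 days; sphere number, diameter and morphology scored from microscopy images; mean ± SD, n = 3.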

HCT-116 [2] = assay: Effect on Wnt/beta-Catenin signaling in human HCT116 cells assessed as reduction in MMP7 mRNA level at 20 uM after 24 hrs by RT-qPCR analysis; format: functional, cell-based
Outline: (§1)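 HCT-116 cells treated 24 h; total RNA by TRIZOL, one-step RT-qPCR: 55 °C 10 min, 95 °C 1 min, then 39 cycles of 95 °C 10 s and 60 °C 30 s, with melting-curve and no-template controls. β-Actin as internal standard; relative expression by 2^−ΔΔCt, mean ± SD (n = 3).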

HCT-116 [3] = assay: Effect on Wnt/beta-Catenin signaling in human HCT116 cells assessed as reduction in S100A4 mRNA level at 20 uM after 24 hrs by RT-qPCR analysis; format: functional, cell-based; outline: as §1
HCT-116 [4] = assay: Induction of apoptosis in human HCT116 cells assessed as late apoptotic cells at 5 uM after 24 hrs by annexin V-FITC/propidium iodide staining based flow cytometry (reference value: 5.1%); format: functional
HCT-116 [5] = assay: Induction of apoptosis in human HCT116 cells assessed as down regulation of total PARP at 20 uM incubated for 24 hrs by Western blot analysis; format: functional, cell-based
Outline: (§2)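 HCT-116 cells at 2 × 10⁵ cells/mL in DMEM/10% FBS, grown 12 h at 37 °C, then treated 24 h (vehicle DMSO). Lysates quantified by BCA, run on 10% SDS-PAGE, PVDF transfer, blocked in 5% milk/TBST, primary antibodies 4 °C overnight, HRP secondary 2 h, chemiluminescent detection; normalized to β-actin, n = 3.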

HCT-116 [6] = assay: Inhibition of cell stemness in human HCT116 cells assessed as reduction in OCT4 mRNA transcription levels at 20 uM after 24 hrs by RT-qPCR analysis; format: functional, cell-based
Outline: (§3)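 Sorted ALDH⁺ HCT-116 cells treated 24 h; TRIZOL RNA, one-step RT-qPCR (RT 10 min 55 °C; 95 °C 1 min; 39 cycles 95 °C 10 s/60 °C 30 s) with melting-curve check; β-actin reference; fold change by 2^−ΔΔCt; t test, mean ± SD, n = 3.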

PC-3 = assay: Cytotoxicity against human PC3 cells assessed as reduction in cell viability incubated for 72 hrs by MTT assay; format: functional, cell-based; conditions: PC-3, 72 h
Outline: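 About 5 × 10³ cells/well, seeded overnight at 37 °C, 5% CO₂, in DMEM or RPMI-1640 with 10% FBS and antibiotics. DMSO-dissolved compounds diluted in medium, exposure 72 h.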

HCT-116 [7] = assay: Induction of apoptosis in human HCT116 cells assessed as late apoptotic cells at 10 uM after 24 hrs by annexin V-FITC/propidium iodide staining based flow cytometry (reference value: 5.1%); format: functional
HCT-116 [8] = assay: Induction of apoptosis in human HCT116 cells assessed as necrotic cells at 10 uM after 24 hrs by annexin V-FITC/propidium iodide staining based flow cytometry (reference value: 5.6%); format: functional
HCT-116 [9] = assay: Induction of apoptosis in human HCT116 cells assessed as early apoptotic cells at 5 uM after 24 hrs by annexin V-FITC/propidium iodide staining based flow cytometry (reference value: 1%); format: functional
[10] = Toxicity in BALB/c mouse xenografted with human HCT116 cells assessed as change in body weight at 60 to 90 mg/kg, po administered twice daily for 4 weeks and measured every 3 days; format: organism-based, HCT-116; conditions: in vivo, 672 h, dose 60-90 mg/kg
Outline: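 Male 5-week BALB/c nude mice (16−18 g), 0.2 mL of 5 × 10⁷ cells/mL HCT-116 injected into right armpit; at ~100 mm³ randomized, 5/group; intragastric 60 or 90 mg/kg twice daily for 4 weeks; tumor volume and body weight every 3 days; after sacrifice heart, liver, spleen, lung, kidney HE-stained.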

HCT-116 [11] = assay: Inhibition of cell stemness in human HCT116 cells assessed as reduction in SOX2 mRNA transcription levels at 20 uM after 24 hrs by RT-qPCR analysis; format: functional, cell-based; outline: as §3
[12] = molecular target: T1, Aldehyde dehydrogenase 1A1 (Homo sapiens) (UniProt P00352); assay: Inhibition of ALDH1A1 in human HCT116 cells at 5 uM after 24 hrs by aldefluor staining based fluorescence analysis; format: cell-based; conditions: HCT-116
T1 sequence (whole entry): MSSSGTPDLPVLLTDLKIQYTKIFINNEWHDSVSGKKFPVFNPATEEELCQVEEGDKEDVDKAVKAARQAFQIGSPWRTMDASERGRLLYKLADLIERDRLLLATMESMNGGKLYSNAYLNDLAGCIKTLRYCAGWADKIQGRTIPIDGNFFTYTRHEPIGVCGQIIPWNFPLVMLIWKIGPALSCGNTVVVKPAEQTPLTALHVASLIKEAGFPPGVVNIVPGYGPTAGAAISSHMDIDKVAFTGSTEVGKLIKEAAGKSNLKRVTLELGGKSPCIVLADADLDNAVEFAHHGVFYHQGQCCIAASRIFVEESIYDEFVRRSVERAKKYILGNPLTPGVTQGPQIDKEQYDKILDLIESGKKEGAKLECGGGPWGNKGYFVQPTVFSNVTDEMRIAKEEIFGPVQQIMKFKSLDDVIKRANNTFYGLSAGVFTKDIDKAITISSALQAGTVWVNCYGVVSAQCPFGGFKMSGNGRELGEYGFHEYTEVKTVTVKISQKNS
Outline: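 HCT-116 cells, 2 × 10⁵/well, grown overnight at 37 °C, 5% CO₂, then treated 24 h (vehicle DMSO). Aldefluor staining read in FITC channel by FACS for proportion of ALDH⁺ cells; DEAB-pretreated cells set baseline fluorescence.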

[13] = molecular target: Glycogen synthase kinase-3 beta (Homo sapiens) (UniProt P49841); assay: Inhibition of GSK3beta phosphorylation at serine 9 in human HCT-116 cells after 24 hrs by Western blot analysis; format: cell-based; conditions: dose 5-20 µM; outline: as §2
Sequence of Glycogen synthase kinase-3 beta (Homo sapiens) (P49841 whole entry, looked up): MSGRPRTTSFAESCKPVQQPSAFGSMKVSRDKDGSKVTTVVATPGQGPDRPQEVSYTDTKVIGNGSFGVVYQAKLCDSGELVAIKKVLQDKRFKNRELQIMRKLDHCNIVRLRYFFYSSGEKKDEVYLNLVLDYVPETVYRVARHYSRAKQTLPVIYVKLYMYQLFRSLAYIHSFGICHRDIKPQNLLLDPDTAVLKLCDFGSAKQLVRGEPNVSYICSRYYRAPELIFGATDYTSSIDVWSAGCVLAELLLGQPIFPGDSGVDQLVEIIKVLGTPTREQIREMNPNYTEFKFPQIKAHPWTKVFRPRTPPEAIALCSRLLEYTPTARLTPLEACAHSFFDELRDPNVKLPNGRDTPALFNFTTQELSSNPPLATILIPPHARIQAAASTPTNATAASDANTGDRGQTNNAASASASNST

O=C(NCCO)c1ccc2c(c1)nc(Nc1cccc(Cl)c1)c1ccncc12
inhibition (HCT-116 [1]): Active
Activity (HCT-116 [2]): Active
Activity (HCT-116 [3]): Active
Activity (HCT-116 [4]): 14.3%
Activity (HCT-116 [5]): Active
inhibition (HCT-116 [6]): Active
IC50 (PC-3): 4.53 µM
Activity (HCT-116 [7]): 23.4%
Activity (HCT-116 [8]): 7.6%
Activity (HCT-116 [9]): 18%
Activity [10]: Non-Toxic
inhibition (HCT-116 [11]): Active
inhibition [12]: 77%
inhibition [13]: Dose-Dependent Effect

Source: ChEMBL document CHEMBL4808178 (J Med Chem, 2021)
